In ChEMBL document CHEMBL1926616, “Design, synthesis and biological evaluation of novel glycosylated diphyllin derivatives as topoisomerase II inhibitors” (Eur J Med Chem, 2012):
Activity calls are given as the source filed them. The rule behind the calls is not given here.

Tests used:
HCT-116 [1] = assay: Cytotoxicity against human HCT116 cells after 72 hrs by sulforhodamine B and MTT assay; type: functional, cell-based; conditions: HCT-116, 72 h
Outline: (§1)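 Log-phase cells were plated overnight and exposed for 72 h to a 5-concentration gradient, in triplicate wells. SRB arm: 10% cold TCA fixation for 1 h at 4 °C, 4 mg/ml SRB in 1% acetic acid for 15 min, dye dissolved in 10 mM Tris-HCl, read at 520 nm. MTT arm: 5 mg/mL MTT for 4 h at 37 °C, SDS-isobutanol-HCl solubilisation for 12–20 h, read at 570 nm. IC50 by Logit method from at least 3 independent tests.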

MCF7 = assay: Cytotoxicity against human MCF7 cells after 72 hrs by sulforhodamine B and MTT assay; type: functional, cell-based; conditions: MCF7, 72 h; outline: as §1
KB [2] = assay: Cytotoxicity against human KB cells after 72 hrs by sulforhodamine B and MTT assay; type: functional, cell-based; outline: as §1
[3] = target: DNA topoisomerase 2-alpha (Homo sapiens) (UniProt P11388); assay: Inhibition of human topoisomerase 2-mediated decatenation of kinetoplast DNA at 100 uM after 15 mins by agarose gel electrophoresis
Outline: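 ATP-dependent kDNA decatenation by 1 unit Topo II in 50 mM Tris-HCl pH 7.7, 50 mM KCl, 5 mM MgCl2, 1 mM ATP, 0.5 mM DTT, 0.5 mM EDTA and BSA, run for 15 min at 37 °C. Stopped with 10% SDS, then run on 1% agarose in TAE at 4 V/cm for 1 h and stained with ethidium bromide.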

K562 [4] = assay: Resistance index, ratio of IC50 for adriamycin-selected multi drug-resistant human K562 cells to IC50 for human K562 cells; type: functional
Outline: (§2)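 Resistance factor is the IC50 in the resistant line divided by the IC50 in the parental line. Both IC50s come from 72 h SRB/MTT growth-inhibition assays, derived by the Logit method from at least 3 independent tests.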

HCT-116 [5] = assay: Cell cycle arrest in human HCT116 cells assessed as accumulation at G0/G1 phase at 1 to 10 uM after 24 hrs using propidium iodide stain by FACS-flow cytometry; type: functional, cell-based
HCT-116 [6] = assay: Cell cycle arrest in human HCT116 cells assessed as accumulation at G2/M phase at 1 to 10 uM after 24 hrs using propidium iodide stain by FACS-flow cytometry; type: functional, cell-based
HL-60 [7] = assay: Induction of apoptosis in human HL60 cells assessed as DNA fragmentation at 10 uM after 36 hrs by gel electrophoresis; type: functional, cell-based
Outline: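 HL-60 cells were seeded and exposed to compound for 36 h. Harvested cells were lysed with an equal volume of 1.2% SDS, and the fragmented DNA was extracted and resolved by gel electrophoresis.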

HL-60 [8] = assay: Cell cycle arrest in human HL60 cells assessed as accumulation at G0/G1 phase at 10 uM after 24 hrs using propidium iodide stain by FACS-flow cytometry (reference value: 39%); type: functional
HL-60 [9] = assay: Cell cycle arrest in human HL60 cells assessed as accumulation at S phase at 10 uM after 24 hrs using propidium iodide stain by FACS-flow cytometry (reference value: 38.4%); type: functional
HL-60 [10] = assay: Cell cycle arrest in human HL60 cells assessed as accumulation at G2/M phase at 10 uM after 24 hrs using propidium iodide stain by FACS-flow cytometry (reference value: 22.6%); type: functional
HL-60 [11] = assay: Cell cycle arrest in human HL60 cells assessed as accumulation at G2/M phase at 1 uM after 24 hrs using propidium iodide stain by FACS-flow cytometry (reference value: 22.6%); type: functional
HL-60 [12] = assay: Cell cycle arrest in human HL60 cells assessed as accumulation at G0/G1 phase at 1 uM after 24 hrs using propidium iodide stain by FACS-flow cytometry (reference value: 39%); type: functional
HL-60 [13] = assay: Cell cycle arrest in human HL60 cells assessed as accumulation at S phase at 1 uM after 24 hrs using propidium iodide stain by FACS-flow cytometry (reference value: 38.4%); type: functional
KB [14] = assay: Cytotoxicity against vincristine-selected multi drug-resistant human KB cells after 72 hrs by sulforhodamine B and MTT assay; type: functional, cell-based
Outline: (§3)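 Log-phase cells were seeded, preincubated (overnight for SRB, 24 h for MTT), then given a five-concentration gradient in triplicate wells for 72 h. For MTT, reagent was added for 4 h at 37 °C, solubilized in SDS-isobutanol-HCl for 12-20 h, and read at 570 nm. IC50 was derived by the Logit method from at least 3 independent tests.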

K562 [15] = assay: Cytotoxicity against human K562 cells after 72 hrs by sulforhodamine B and MTT assay; type: functional, cell-based; conditions: K562, 72 h; outline: as §3
K562 [16] = assay: Cytotoxicity against adriamycin-selected multi drug-resistant human K562 cells after 72 hrs by sulforhodamine B and MTT assay; type: functional, cell-based; conditions: K562, 72 h; outline: as §3
KB [17] = assay: Resistance index, ratio of IC50 for vincristine-selected multi drug-resistant human KB cells to IC50 for human KB cells; type: functional; outline: as §2

Sequence of DNA topoisomerase 2-alpha (Homo sapiens) (P11388 whole entry): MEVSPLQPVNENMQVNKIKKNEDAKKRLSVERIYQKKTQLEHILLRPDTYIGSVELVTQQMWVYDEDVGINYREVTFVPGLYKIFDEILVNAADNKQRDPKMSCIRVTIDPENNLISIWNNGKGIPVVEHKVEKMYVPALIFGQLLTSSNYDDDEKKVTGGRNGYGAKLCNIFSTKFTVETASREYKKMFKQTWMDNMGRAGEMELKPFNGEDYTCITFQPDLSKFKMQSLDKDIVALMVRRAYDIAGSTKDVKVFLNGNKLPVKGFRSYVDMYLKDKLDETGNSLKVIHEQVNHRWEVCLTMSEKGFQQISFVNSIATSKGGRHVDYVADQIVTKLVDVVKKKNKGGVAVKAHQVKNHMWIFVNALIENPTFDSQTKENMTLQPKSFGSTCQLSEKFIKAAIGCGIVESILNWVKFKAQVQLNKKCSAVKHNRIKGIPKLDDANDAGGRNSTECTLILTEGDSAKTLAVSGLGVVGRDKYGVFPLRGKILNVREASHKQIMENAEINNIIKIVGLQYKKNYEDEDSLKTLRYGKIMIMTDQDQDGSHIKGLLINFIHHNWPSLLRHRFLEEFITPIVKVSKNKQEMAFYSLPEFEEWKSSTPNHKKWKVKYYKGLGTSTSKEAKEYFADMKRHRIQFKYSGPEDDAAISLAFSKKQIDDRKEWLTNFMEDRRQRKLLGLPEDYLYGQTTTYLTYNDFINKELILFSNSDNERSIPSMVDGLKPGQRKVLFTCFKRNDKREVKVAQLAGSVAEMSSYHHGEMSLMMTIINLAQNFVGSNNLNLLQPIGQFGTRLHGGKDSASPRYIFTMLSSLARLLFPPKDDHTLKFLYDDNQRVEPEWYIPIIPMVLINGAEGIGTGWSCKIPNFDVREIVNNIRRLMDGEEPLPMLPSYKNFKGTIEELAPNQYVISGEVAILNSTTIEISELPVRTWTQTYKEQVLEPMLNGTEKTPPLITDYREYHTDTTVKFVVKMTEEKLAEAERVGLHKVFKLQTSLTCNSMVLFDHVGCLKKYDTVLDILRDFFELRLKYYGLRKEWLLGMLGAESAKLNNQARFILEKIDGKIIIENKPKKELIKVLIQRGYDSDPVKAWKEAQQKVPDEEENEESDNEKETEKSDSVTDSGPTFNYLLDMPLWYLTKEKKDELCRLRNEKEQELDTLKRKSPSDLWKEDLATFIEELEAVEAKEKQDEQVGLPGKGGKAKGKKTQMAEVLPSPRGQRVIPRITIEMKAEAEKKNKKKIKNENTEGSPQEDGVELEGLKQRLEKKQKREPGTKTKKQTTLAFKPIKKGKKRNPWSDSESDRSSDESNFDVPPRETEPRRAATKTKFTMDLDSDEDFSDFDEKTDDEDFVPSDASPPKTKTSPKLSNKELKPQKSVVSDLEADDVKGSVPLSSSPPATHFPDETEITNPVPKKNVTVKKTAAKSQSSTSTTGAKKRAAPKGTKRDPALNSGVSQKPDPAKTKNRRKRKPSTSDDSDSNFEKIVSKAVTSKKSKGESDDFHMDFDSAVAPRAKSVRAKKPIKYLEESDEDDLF

SMILES	IC50 (HCT-116 [1])	IC50 (MCF7)	IC50 (KB [2])	inhibition [3]	further results
COc1cc2c(O[C@H]3O[C@@H](C)[C@@H](OC(C)=O)[C@@H](O)[C@@H]3O)c3c(c(-c4ccc5c(c4)OCO5)c2cc1OC)C(=O)OC3 [4'-O-ACETYLPATENTIFLORIN B]	0.27 µM	0.11 µM	0.14 µM	Active	
COc1cccc2c1C(=O)c1c(O)c3c(c(O)c1C2=O)C[C@@](O)(C(=O)CO)C[C@@H]3O[C@H]1C[C@H](N)[C@H](O)[C@H](C)O1 [DOXORUBICIN]					Ratio IC50 (K562 [4]): 132.2
COc1cc2c(O[C@@H]3O[C@H](C)[C@H](O)[C@H](O)[C@H]3O)c3c(c(-c4ccc5c(c4)OCO5)c2cc1OC)C(=O)OC3	6.43 µM	1.81 µM	3.05 µM	inactive	Activity (HCT-116 [5]): inactive; Activity (HCT-116 [6]): inactive; Activity (HL-60 [7]): Active; Activity (HL-60 [8]): 40.5%; Activity (HL-60 [9]): 34.6%; Activity (HL-60 [10]): 24.9%; Activity (HL-60 [11]): 31.5%; Activity (HL-60 [12]): 38.6%; Activity (HL-60 [13]): 30%
COc1cc2c(O[C@H]3O[C@@H](C)[C@@H](O)[C@@H](O)[C@@H]3O)c3c(c(-c4ccc5c(c4)OCO5)c2cc1OC)C(=O)OC3 [PATENTIFLORIN B]	> 10 µM	1.42 µM	> 10 µM	inactive	Activity (HL-60 [7]): Active
COC[C@H]1O[C@@H](Oc2c3c(c(-c4ccc5c(c4)OCO5)c4cc(OC)c(OC)cc24)C(=O)OC3)[C@H](O)[C@@H](O)[C@H]1O	> 10 µM	> 10 µM	4.1 µM	inactive	
COc1cc([C@@H]2c3cc4c(cc3[C@@H](O[C@@H]3O[C@@H]5CO[C@@H](C)O[C@H]5[C@H](O)[C@H]3O)[C@H]3COC(=O)[C@H]23)OCO4)cc(OC)c1O [ETOPOSIDE]	0.91 µM	1.09 µM	0.85 µM	inactive	IC50 (KB [14]): 153 µM; Ratio IC50 (K562 [4]): 47.1; IC50 (K562 [15]): 5.16 µM; IC50 (K562 [16]): 243 µM; Ratio IC50 (KB [17]): 180.3
COc1cc2c(O[C@@H]3O[C@H](CO)[C@H](O)[C@H](O)[C@H]3O)c3c(c(-c4ccc5c(c4)OCO5)c2cc1OC)C(=O)OC3	> 10 µM	4.11 µM	4.89 µM	inactive	
COc1cc2c(O[C@@H]3O[C@@H]4COC(C)(C)O[C@H]4[C@H](O)[C@H]3O)c3c(c(-c4ccc5c(c4)OCO5)c2cc1OC)C(=O)OC3	0.043 µM	0.053 µM	0.01 µM	Active	
COc1cc2c(O[C@@H]3O[C@@H]4CO[C@@H](C(C)C)O[C@H]4[C@H](O)[C@H]3O)c3c(c(-c4ccc5c(c4)OCO5)c2cc1OC)C(=O)OC3	0.016 µM	0.0002 µM	0.0006 µM	Active	
